Experimental data of several laboratories.
Each line is one published result; the experiments were not run side by side.
Target: Mitogen-activated protein kinase 14 (MAPK14, Homo sapiens, UniProt Q16539)

COC(=O)Nc1nc2ccc(C(=O)c3ccccc3)cc2[nH]1 — remaining binding (cell-free assay, competition with immobilised ligand; 10 µM): 17%
O=C1CCc2cc(Nc3cc(OC4CCOCC4)c([N+](=O)[O-])cc3Cl)ccc2N1 — remaining binding (cell-free assay, competition with immobilised ligand; 1 µM): 100%
C[C@@H]1CN(c2ccc3ncc(-c4ccc5[nH]nc(C6CC6)c5c4)n3n2)C[C@H](C)O1 — remaining binding (binding, competition with immobilised ligand; 0.5 µM): 100%
Cc1cnc(Nc2ccc(C(=O)N3CCC(N4CCCC4)CC3)cc2)nc1-c1cc2ccccc2s1 — remaining binding (binding, competition with immobilised ligand; 1 µM): 100%
CC1CCCN1c1nccc(-c2cnn3ncccc23)n1 (stereo not shown) — remaining binding (binding; 1 µM): 100%
O=C(O)c1cc(-c2ccc(C3CCNCC3)cc2)c2ccc(-c3ccc(C(F)(F)F)cc3)cc2c1 — remaining binding (cell-free assay, competition with immobilised ligand; 1 µM): 100%
c1cncc(-c2cccc(Nc3nccc(NC4CCCCC4)n3)c2)c1 — remaining binding (binding, competition with immobilised ligand; 10 µM): 85%
CNC(=O)[C@@H]1CC[C@@H](n2c(-c3ccc4cnccc4c3)nc3ccc(C(=O)NCc4cccc(C(N)=O)c4)cc32)C1 — remaining binding (binding, competition with immobilised ligand; 1 µM): 99%
CN(C)c1nccc(-c2cnn3ncccc23)n1 — remaining binding (binding; 1 µM): 91%
O=C(c1ccc(Nc2nccc(-c3cc4ccccc4s3)n2)cc1)N1CCC(N2CCCC2)CC1 — remaining binding (binding, competition with immobilised ligand; 1 µM): 100%
Cc1c[nH]c2nccc(Oc3c(F)cc(Nc4cc(Cl)nc(N)n4)cc3F)c12 — remaining binding (cell-free assay, competition with immobilised ligand; 0.1 µM): 100%
CN(c1nccc(-c2cnn3ncccc23)n1)C1CC1 — remaining binding (binding; 1 µM): 100%
CNC(=O)c1ccc(Nc2ncc(C(F)(F)F)c(NCc3nccnc3N(C)S(C)(=O)=O)n2)cc1 — remaining binding (cell-free assay, competition with immobilised ligand; 0.1 µM): 100%
O=C(NCC1CCOCC1)c1n[nH]cc1NC(=O)c1c(F)cccc1F — remaining binding (binding, competition with immobilised ligand; 1 µM): 100%
CN(C)c1nccc(-c2cnc3ncccn23)n1 — remaining binding (binding; 1 µM): 100%
O=C(O)[C@H]1[C@H](Cn2nnc3ccccc3c2=O)CC[C@@H]1C(=O)c1ccc(OCCC2CCOCC2)cc1 — remaining binding (cell-free assay, competition with immobilised ligand; 1 µM): 85%
